Structures are written as SMILES. Calls of active or inactive are those of the source. The rule behind the calls is not given here.

By IC50 is commonly meant the concentration that gives 50% inhibition. As a reminder, the inhibition is the change of the read-out against control, counted positive when it falls.

Data set [1] relates to NIH3T3. Briefly: Antifibrotic activity against mouse NIH/3T3 cells assessed as inhibition of cell proliferation after 72 hrs by MTT assay. Format: functional, cell-based. The essentials: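 NIH-3T3 seeded at 5000 cells/well in DMEM/F12 with 10% FBS, allowed to attach 24 h, then exposed 72 h to graded compound concentrations. MTT (5 mg/mL stock) added for 2–4 h, formazan dissolved in DMSO, OD read at 490 nm. IC50 from regression equation; three repeats, mean.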

Data set [2] relates to NIH3T3. Briefly: Antifibrotic activity against mouse NIH/3T3 cells assessed as inhibition of TGFbeta1-induced increase in COL1A1 mRNA level at 500 nM preincubated for 1 hr followed by TGFbeta-1 addition measured after 24 hrs by qRT-PCR method. Format: functional, cell-based. The essentials:
(§1)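 NIH-3T3 cells pretreated 1 h with 500 nM compound, then stimulated with rat TGF-β1 5 ng/ml for 24 h. RNA extracted and qPCR run 40 cycles (95 °C 5 s / 60 °C 60 s). Transcripts normalized to GAPDH, fold change by 2^-ΔΔCt. n = 3, means ± SD.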
In general terms: Quantitative PCR measures a nucleic acid by following its amplification.

Data set [3] concerns NIH3T3. Briefly: Antifibrotic activity against mouse NIH/3T3 cells assessed as inhibition of TGFbeta1-induced increase in alpha-SMA mRNA level at 500 nM preincubated for 1 hr followed by TGFbeta-1 addition measured after 24 hrs by qRT-PCR method. The class given is functional, cell-based. The essentials: as §1
Data set [4] relates to NIH3T3. The data set can be described thus: Antifibrotic activity against mouse NIH/3T3 cells assessed as inhibition of FN mRNA level at 500 nM measured after 24 hrs by qRT-PCR method. The class given is functional, cell-based. In short, it runs like this: (§2)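 NIH-3T3 (DMEM/F12, 10% FBS, 37 °C, 5% CO2) given 500 nM compound without TGF-β1 for 24 h. Total RNA extracted; qPCR of α-SMA, FN, COL1A1 run 40 cycles (95 °C 5 s, 60 °C 60 s). Normalized to GAPDH, relative expression by 2^-ΔΔCt. Mean of three experiments ± SD.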

The test system of data set [5] is NIH3T3. Briefly: Antifibrotic activity against mouse NIH/3T3 cells assessed as inhibition of TGFbeta1-induced increase in FN mRNA level at 500 nM preincubated for 1 hr followed by TGFbeta-1 addition measured after 24 hrs by qRT-PCR method. Format: functional, cell-based. In short, it runs like this:
as §1

Data set [6] concerns NIH3T3. Briefly: Antifibrotic activity against mouse NIH/3T3 cells assessed as inhibition of alpha-SMA mRNA level at 500 nM measured after 24 hrs by qRT-PCR method. The class given is functional, cell-based. In short, it runs like this:
as §2

For data set [7], the system named is NIH3T3. The data set can be described thus: Antifibrotic activity against mouse NIH/3T3 cells assessed as inhibition of COL1A1 mRNA level at 500 nM measured after 24 hrs by qRT-PCR method. The class given is functional, cell-based. The essentials:
as §2

The nature of data set [8]: Inhibition of cell proliferation in HUVEC at 10 uM […] by MTT assay relative to control. The following applies: human, HUVEC cells. Format: cell-based. The essentials:
(§3)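 MTT test on HUVEC (DMEM/F12, 10% FBS) plated at 5000 cells/well, attached 24 h, then treated at 1, 10, 40 and 80 μM for the period printed as 42 h. MTT (5 mg/mL stock) incubated 2–4 h, formazan dissolved in DMSO, absorbance at 490 nm. Proliferation relative to control; mean of three experiments.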
In general terms: Tetrazolium assays rely on reduction of a dye to a coloured formazan, in cell work by metabolically active cells.

The test system of data set [9] is NIH3T3. The data set can be described thus: Antifibrotic activity against mouse NIH/3T3 cells assessed as inhibition of TGFbeta1-induced increase in FN protein expression by measuring ratio of FN to beta-actin protein level at 500 nM preincubated for 1 hr followed by TGFbeta-1 addition measured after 24 hrs by Western blot method (reference value: 0.95). The class given is functional. The essentials:
(§4)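 Western blot of NIH-3T3 treated with 500 nM compound plus rat TGF-β1 5 ng/ml for 24 h; PBS as control. RIPA/1% PMSF lysates quantified by BCA, run on 10% SDS-PAGE and blotted to PVDF. Blocked in 5% milk; α-SMA, FN, COL1A1 primaries 1:1000 overnight at 4 °C; HRP secondary 1:5000 for 2 h; ECL. Band intensity relative to β-actin. Three repeats, means ± SD.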
In general terms: A western blot detects proteins with antibodies after separation by electrophoresis.

Data set [10] relates to NIH3T3. Briefly: Antifibrotic activity against mouse NIH/3T3 cells assessed as inhibition of TGFbeta1-induced increase in alpha-SMA protein expression by measuring ratio of alpha-SMA to beta-actin protein level at 500 nM preincubated for 1 hr followed by TGFbeta-1 addition measured after 24 hrs by Western blot method (reference value: 0.87). The class given is functional. The essentials: as §4

Data set [11] is described as follows: Inhibition of cell proliferation in HUVEC at 80 uM after […] by MTT assay relative to control. The class given is cell-based. The following applies: human, HUVEC cells. In short, it runs like this: as §3
Data set [12] concerns NIH3T3. The data set can be described thus: Antifibrotic activity against mouse NIH/3T3 cells assessed as inhibition of TGFbeta1-induced increase in COL1A1 protein expression by measuring ratio of COL1A1 to beta-actin protein level at 500 nM preincubated for 1 hr followed by TGFbeta-1 addition measured after 24 hrs by Western blot method (reference value: 0.26). Format: functional. The essentials:
as §4

Setting [13] is: Mus musculus, NIH3T3, 72 h, read-out: IC50.

On to `C=C1CC[C@H]2[C@@](C)(CC[C@@H](OC(C)=O)[C@@]2(C)C(=O)OC)[C@@H]1/C=C/C1=CCOC1=O`, for which the half-maximal inhibitory concentration (IC50) in the data set with NIH3T3 [1] (setting [13]) worked out at 32.2 µM.
On to `C=C1CC[C@@H]2[C@](C)(CO)[C@H](O)CC[C@@]2(C)[C@@H]1/C=C/C1=CCOC1=O`, for which the inhibition result in the data set with NIH3T3 [2], in the data set on NIH3T3 [3], in the data set on NIH3T3 [4], in the data set on NIH3T3 [5], in the data set with NIH3T3 [6] and with NIH3T3 [7] was “Active” in each case. Moreover, the concentration for half-maximal inhibition (IC50) with NIH3T3 [1] (setting [13]) worked out at 64.3 µM.
`C=C1CC[C@H]2[C@@](C)(CC[C@@H](O)[C@@]2(C)C(=O)OCc2ccccn2)[C@@H]1/C=C/C1=CCOC1=O`: the IC50 in the data set on NIH3T3 [1] (setting [13]) came to 80.2 µM.
The same measure, in the same setting: the figure for `C=C1CC[C@H]2[C@@](C)(CC[C@@H](OC(C)=O)[C@@]2(C)C(=O)OCc2ccccc2)[C@@H]1/C=C/C1=CCOC1=O` is 52.7 µM; for `C=C1CC[C@H]2[C@@](C)(CC[C@@H](OC(C)=O)[C@@]2(C)C(=O)OC)[C@@H]1CCC1=CCOC1=O` it is 80.6 µM; for `C=C1CC[C@H]2[C@@](C)(CC[C@@H](O)[C@@]2(C)C(=O)OC)[C@@H]1/C=C/C1=CCOC1=O` it is 111 µM.
In the case of `C=C1CC[C@H]2[C@@](C)(CC[C@@H](O)[C@@]2(C)C(=O)OCc2ccccc2)[C@@H]1CCC1=CCOC1=O`, the IC50 in the data set with NIH3T3 [1] (setting [13]) came out at 37.9 µM.
Consider `C=C1CC[C@H]2[C@@](C)(CC[C@@H](O)[C@@]2(C)C(=O)OC)[C@@H]1CCC1=CCOC1=O`, for which the IC50 with NIH3T3 [1] (setting [13]) came out at 60.6 µM.
On the same count and under the same terms, the figure for `C=C1CC[C@H]2[C@@](C)(CC[C@@H](OC(C)=O)[C@@]2(C)C(=O)OCc2ccccc2)[C@@H]1C/C=C1\C=COC1=O` is 78 µM; for `C=C1CC[C@H]2[C@@](C)(CC[C@@H](O)[C@@]2(C)C(=O)OC)[C@@H]1C/C=C1\C=COC1=O` it is 177 µM.
For `C=C1CC[C@@H]2[C@](C)(CO)[C@H](O)CC[C@@]2(C)[C@@H]1C/C=C1\C=COC1=O`, in the data set on NIH3T3 [1] (nih3t3), the IC50 entry is recorded as “Not Active”.
For the compound `C=C1CC[C@H]2[C@@](C)(CC[C@@H](O)[C@@]2(C)C(=O)OCc2ccccn2)[C@@H]1CCC1=CCOC1=O`, the IC50 in the data set on NIH3T3 [1] (setting [13]) turned out to be 79.8 µM.
For `C=C1CC[C@H]2[C@@](C)(CC[C@@H](O)[C@@]2(C)C(=O)OCc2ccccc2)[C@@H]1/C=C/C1=CCOC1=O`, the inhibition at 10 µM in data set [8] came to 9.7%. Also, the Ratio with NIH3T3 [9] came to 0.47; with NIH3T3 [10] it was 0.39; in the data set with NIH3T3 [12], 0.42. Further, the inhibition entry in the data set on NIH3T3 [2], in the data set on NIH3T3 [3], in the data set on NIH3T3 [4], in the data set with NIH3T3 [5], with NIH3T3 [6] and in the data set with NIH3T3 [7] was “Active” throughout. Also, in [11], 80 µM produced 68.7% inhibition. For the same compound, the IC50 with NIH3T3 [1] (setting [13]) was found to be 13.6 µM.
Take `C=C1CC[C@H]2[C@@](C)(CC[C@@H](O)[C@@]2(C)C(=O)OCc2ccccc2)[C@@H]1C/C=C1\C=COC1=O`: the IC50 in the data set with NIH3T3 [1] (setting [13]) came to 177 µM.
For `C=C1CC[C@@H]2[C@](C)(CO)[C@H](O)CC[C@@]2(C)[C@@H]1C/C=C1/C(=O)OC[C@H]1O` [ANDROGRAPHOLIDE], testing at 10 µM in data set [8] gave an inhibition of 10.4%. Further, the inhibition entry in the data set on NIH3T3 [2], with NIH3T3 [3], with NIH3T3 [4], in the data set on NIH3T3 [5], in the data set on NIH3T3 [6] and in the data set on NIH3T3 [7] was “Active” throughout. In data set [11], at 80 µM the inhibition was 26.4%. In addition, the IC50 in the data set with NIH3T3 [1] (setting [13]) was found to be 95.3 µM.
As to `C=C1CC[C@H]2[C@@](C)(CC[C@@H](OC(C)=O)[C@@]2(C)C(=O)OCc2ccccn2)[C@@H]1CCC1=CCOC1=O`, the half-maximal inhibitory concentration (IC50) in the data set with NIH3T3 [1] (setting [13]) turned out to be 55.5 µM.
`C=C1CC[C@H]2[C@@](C)(CC[C@@H](OC(C)=O)[C@@]2(C)C(=O)OCc2ccccc2)[C@@H]1CCC1=CCOC1=O` came in with an inhibition at 10 µM in data set [8] of 6.6%. Besides, the Ratio is listed as 0.46 in the data set with NIH3T3 [9], 0.4 in the data set on NIH3T3 [10] and 0.38 with NIH3T3 [12]. The inhibition result in the data set with NIH3T3 [2], in the data set with NIH3T3 [3], with NIH3T3 [4], with NIH3T3 [5], in the data set with NIH3T3 [6] and in the data set with NIH3T3 [7] was “Active” throughout. Moreover, testing at 80 µM in data set [11] gave an inhibition of 55.7%. Also, in the data set with NIH3T3 [1] (setting [13]), the half-maximal inhibitory concentration (IC50) was determined as 12.9 µM.
`C=C1CC[C@H]2[C@@](C)(CC[C@@H](OC(C)=O)[C@@]2(C)C(=O)OCc2ccccn2)[C@@H]1/C=C/C1=CCOC1=O`: the IC50 in the data set on NIH3T3 [1] (setting [13]) was found to be 34.9 µM.
The same measure, in the same setting: for `C=C1CC[C@H]2[C@@](C)(CC[C@@H](OC(C)=O)[C@@]2(C)C(=O)OC)[C@@H]1C/C=C1\C=COC1=O` the value was 69.7 µM.
With `C=C1CC[C@@H]2[C@](C)(CO)[C@H](O)CC[C@@]2(C)[C@@H]1CCC1=CCOC1=O` [DEOXYANDROGRAPHOLIDE], the inhibition entry with NIH3T3 [2], in the data set on NIH3T3 [3], in the data set with NIH3T3 [4], in the data set on NIH3T3 [5], in the data set with NIH3T3 [6] and in the data set on NIH3T3 [7] was “Active” each time. For the same compound, the IC50 in the data set on NIH3T3 [1] (setting [13]) worked out at 176 µM.
